KDM4C inh – inhibitors of human demethylase GASC-1 KDM4C | actives 0.15% (n = 96,000) | GST-KDM4C 2-372, H3K9me3 peptide, LANCE TR-FRET | inhibition, % at 12.5 µM | Q9H3R0;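 active means mean replicate inhibition above about 25%, with at least 55% of replicates also reaching it, limit read from the data, passing the limit was not always enough; inconclusive means only one of those two conditions met; inactive means neither condition met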
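Assay system: GST-GASC-1 enzyme fragment 2-372 | Amount: 10 nM enzyme | Medium: HEPES buffer, pH 7.5, plus ascorbate | Reagent: H3K9me3 peptide substrate, Fe(II), 2-oxoglutarate | Doses: Single-point compound screen | Incubation: 30 min demethylation and 1 h detection at room temperature | Measured by: LANCE TR-FRET, excitation 340 nm, emissions 618 and 671 nm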
T cruzi growth-1 – inhibitors of T. cruzi proliferation; actives 5.9% (n = 77,000); inhibition, % at 8.34 µM; AID 624255; T. cruzi beta-gal in NIH3T3, GalScreen luminescence, 90 h;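 active means mean inhibition above about 93%, with at least 55% of replicates each passing it, limit read from the data, passing the limit was not always enough; inconclusive means only one of those two conditions holds; inactive means neither condition holds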
IDH1 mut inh – blocks human IDH1 R132H reductase activity | O75874 | diaphorase/resazurin fluorescence, 60 min | inhibition, % at 10 µM | actives 0.18% (n = 70,000); in the data active means inhibition above about 34%; inconclusive means no clear call, values can overlap the other calls; inactive means below about 11%;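 further: 0% = DMSO and 100% = no enzyme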
Target sequence (O75874 whole entry R132H): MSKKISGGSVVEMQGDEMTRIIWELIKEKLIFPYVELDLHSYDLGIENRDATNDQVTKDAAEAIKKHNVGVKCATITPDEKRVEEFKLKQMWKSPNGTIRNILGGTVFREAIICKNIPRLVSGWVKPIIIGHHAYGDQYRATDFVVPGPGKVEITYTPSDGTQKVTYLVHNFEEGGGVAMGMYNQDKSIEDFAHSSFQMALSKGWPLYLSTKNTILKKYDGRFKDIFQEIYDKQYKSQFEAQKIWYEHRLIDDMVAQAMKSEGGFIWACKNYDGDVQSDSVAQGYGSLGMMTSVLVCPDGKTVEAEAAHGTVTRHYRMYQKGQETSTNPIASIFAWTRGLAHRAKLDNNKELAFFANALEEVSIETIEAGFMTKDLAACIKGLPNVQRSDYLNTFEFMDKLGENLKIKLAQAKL
T cruzi growth-2 – blocks T. cruzi growth in NIH3T3 host cells; actives 72% (n = 5,600); inhibition, % at 8.35 µM; T. cruzi beta-gal in NIH3T3, GalScreen luminescence, 90 h; AID 651739; shares compounds with T cruzi growth-1;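 active means mean replicate inhibition above about 95% and at least 55% of replicates individually reaching it, limit read from the data; inconclusive means only one of the two criteria is met; inactive means neither criterion is met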
T cruzi growth-3 – blocks T. cruzi growth in NIH3T3 host cells. shares compounds with T cruzi growth-1. T. cruzi beta-gal in NIH3T3, GalScreen luminescence, 90 h. inhibition, % at 2.09 µM. actives 21% (n = 5,600). AID 651740;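 active means mean inhibition above about 95%, with at least 55% of replicates also reaching it, limit read from the data; inconclusive means meets just one of the two conditions; inactive means meets neither condition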;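 further: plate controls were neutral control median for no effect and positive control median for full effect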
NIH3T3 tox – cytotoxicity in mouse NIH/3T3 fibroblasts. shares compounds with T cruzi growth-1. NIH/3T3 viability, CellTiter-Glo ATP luminescence, 90 h. cytotoxicity (signal decrease), % at 8.35 µM. actives 14% (n = 5,600). AID 651742;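 active means mean signal decrease across replicates above about 35% based on untreated-well scatter, with enough replicates individually passing, limit read from the data; inconclusive means no rule stated though some were filed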;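 further: 0% = median of neutral control wells and 100% = median of positive control wells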
3T3 cytotox 2 – cytotoxicity in mouse NIH/3T3 fibroblasts; shares compounds with T cruzi growth-1; actives 56% (n = 5,600); NIH/3T3 viability, CellTiter-Glo ATP luminescence, 90 h; inhibition, % at 24.9 µM;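 active means mean loss of cell viability signal at or above a set limit, and enough replicates individually reaching it; inconclusive means meets only the mean limit or only the replicate share; inactive means meets neither condition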;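 further: 0% = median of neutral control wells and 100% = median of positive control wells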
* hit, by the source's call; ? = inconclusive; · = no result shown; + = active, no number. Only a selection was taken, and hits are over-represented in it overall.

SMILES	KDM4C inh	T cruzi growth-1	IDH1 mut inh	T cruzi growth-2	T cruzi growth-3	NIH3T3 tox	3T3 cytotox 2
N#C[C@@H]1[C@@H](c2ccc(C#CC3CC3)cc2)[C@H](CO)N1C(=O)Cc1ccccn1	-2	99*	·	104*	75	?	1
COc1cccc(-c2ccc3c(c2)O[C@H](CN(C)C(=O)C2CCCCC2)[C@@H](C)CN([C@@H](C)CO)S3(=O)=O)c1	-4	97*	·	111*	80	-5	76*
CCCC#Cc1ccc([C@H]2[C@@H](C#N)N(C(=O)C3CCCC3)[C@@H]2CO)cc1	-3	103*	·	100*	104*	-6	15
C[C@@H]1CN([C@H](C)CO)C(=O)c2cc(NC(=O)CCC(F)(F)F)ccc2O[C@@H](C)CCCCO[C@H]1CN(C)C(=O)Nc1ccc(F)cc1	1	-46	1	·	·	·	·
O=C(O)[C@H]1[C@H](CO)[C@H]2Cn3c(ccc(/C=C/c4ccccc4)c3=O)[C@H]2N1Cc1ccc2c(c1)OCO2	13	127*	·	88	65	30	63*
C[C@@H]1CCCCO[C@H](CN(C)Cc2ccc(C(F)(F)F)cc2)[C@@H](C)CN([C@H](C)CO)C(=O)c2cc(NS(=O)(=O)c3cccs3)ccc2O1	0	23	·	·	·	·	·
CCCC#Cc1ccc2c(c1)O[C@H](CN(C)C(=O)C1CCCCC1)[C@@H](C)CN([C@H](C)CO)S2(=O)=O	0	68	·	·	·	·	·
CC(C)CC#Cc1ccc2c(c1)O[C@@H](CN(C)Cc1ccncc1)[C@@H](C)CN([C@H](C)CO)S2(=O)=O	-1	130*	0	100*	91	1	104*
O=C(C[C@H]1CC[C@@H]2[C@H](COC[C@@H](O)CN2Cc2ccc(Cl)cc2)O1)Nc1nccs1	0	30	·	·	·	·	·
Cc1ccc(S(=O)(=O)N(C)C[C@H]2OCCCC[C@@H](C)Oc3ccc(NC(=O)Cc4ccccc4)cc3C(=O)N([C@@H](C)CO)C[C@@H]2C)cc1	-1	112*	1	106*	88	26	49*
COc1ccc(Cl)cc1NC(=O)CSc1n[nH]c(-c2ccccc2)n1	·	·	0	·	·	·	·
N#C[C@H]1[C@H](c2ccc(-c3ccccc3F)cc2)[C@H](CO)N1C(=O)Cc1ccccc1	-2	65	·	·	·	·	·
OC[C@@H]1[C@@H](c2ccc(-c3cccc(F)c3)cc2)[C@@H]2CN(CCC(F)(F)F)CCCCN12	-1	94	·	·	·	·	·
CNC[C@@H]1Oc2cc(C#Cc3ccccn3)ccc2S(=O)(=O)N([C@@H](C)CO)C[C@H]1C	-3	105*	-1	107*	73	-36	-22
C/C=C/c1ccc2c(c1)O[C@H](CN(C)Cc1cccnc1)[C@H](C)CN([C@@H](C)CO)S2(=O)=O	-1	?	2	75	-7	3	20
C[C@@H]1CN([C@@H](C)CO)S(=O)(=O)c2ccc(C#Cc3ccccc3F)cc2O[C@H]1CN(C)C	-3	21	0	·	·	·	·
C[C@@H]1CN([C@@H](C)CO)S(=O)(=O)c2ccc(C3=CCCCC3)cc2O[C@H]1CN(C)C(=O)C1CC1	0	57	·	·	·	·	·
COc1ccc(S(=O)(=O)N(C)C[C@H]2OCCCC[C@H](C)Oc3ccc(NS(=O)(=O)c4ccc(C)cc4)cc3C(=O)N([C@H](C)CO)C[C@@H]2C)cc1	-1	?	-1	110*	66	1	-31
COc1ccc(C#Cc2ccc([C@@H]3[C@H]4CN(C(=O)c5ccncc5)CCCCN4[C@H]3CO)cc2)cc1	-1	89	·	·	·	·	·
CC(C)CC#Cc1ccc([C@H]2[C@H]3CN(C(=O)c4ccc5c(c4)OCO5)CCCCN3[C@H]2CO)cc1	0	113*	·	101*	78	14	104*
CCCC#Cc1ccc2c(c1)O[C@@H](CN(C)C(=O)c1ccncc1)[C@@H](C)CN([C@H](C)CO)S2(=O)=O	-3	110*	-5	97*	71	8	37*
Cc1cc(C)c2nc(-c3cccnc3)cc(C(=O)Nc3c(C)nn(Cc4ccccc4C)c3C)c2c1	·	·	0	·	·	·	·
CC=Cc1ccc2n(c1=O)C[C@@H]1[C@@H](CO)[C@H](C(=O)NCCCN(C)C)[C@H]2N1C(=O)c1ccccc1F (mixture of isomers)	0	+	·	57	-62	-3	8
O=C(NCC[C@@H]1CC[C@H](NC(=O)c2ccncc2)[C@H](CO)O1)Nc1ccc(Cl)cc1	-2	101*	0	97*	41	-3	-6
CNC[C@@H]1Oc2cc(C#Cc3cccc(OC)c3)ccc2S(=O)(=O)N([C@@H](C)CO)C[C@H]1C	-1	92	0	·	·	·	·
SMILES	KDM4C inh	T cruzi growth-1	IDH1 mut inh	T cruzi growth-2	T cruzi growth-3	NIH3T3 tox	3T3 cytotox 2
CC(C)(C)[S@](=O)N1Cc2cc(C(=O)NCc3ccncc3)nc(-c3cccc(-c4cccc(C#N)c4)c3)c2[C@@H]1CCO	-1	72	0	·	·	·	·
CC1(C)Cc2c(sc3nc(SCC(=O)c4ccccc4)nc(N)c23)CS1	·	·	0	·	·	·	·
Cc1noc(C)c1S(=O)(=O)Nc1ccc2c(c1)C(=O)N([C@H](C)CO)C[C@H](C)[C@H](CN(C)Cc1ccc(C(=O)O)cc1)OCCCC[C@H](C)O2	1	32	·	·	·	·	·
C[C@@H]1CCCCO[C@H](CN(C)S(=O)(=O)c2ccc(F)cc2)[C@H](C)CN([C@H](C)CO)C(=O)c2cc(NS(C)(=O)=O)ccc2O1	1	·	0	·	·	·	·
O=C(O)CCCCCC(=O)N/N=C/c1ccccc1Cl	·	·	0	·	·	·	·
C[C@H]1CN([C@@H](C)CO)S(=O)(=O)c2ccc(C#CCN(C)C)cc2O[C@H]1CN(C)Cc1ccncc1	4	28	0	·	·	·	·
O=C(CC1(O)C(=O)N(Cc2ccccc2)c2ccccc21)c1ccccc1[N+](=O)[O-] (stereo not given)	·	·	2	·	·	·	·
C[C@H]1CN([C@@H](C)CO)C(=O)c2cc(C3=CCCCC3)cnc2O[C@@H]1CN(C)Cc1cccc(F)c1	0	29	-2	·	·	·	·
COc1ccc(CN(C)C[C@@H]2OCCCC[C@@H](C)Oc3ccc(NC(=O)Nc4ccc5c(c4)OCO5)cc3C(=O)N([C@@H](C)CO)C[C@H]2C)cc1	1	49	·	·	·	·	·
O=C(Oc1ccccc1N1CCOCC1)c1cccnc1Sc1ccc(Cl)cc1	·	·	0	·	·	·	·
C[C@@H]1CCCCO[C@H](CN(C)C(=O)Nc2ccc3c(c2)OCO3)[C@H](C)CN([C@@H](C)CO)C(=O)c2cc(NC(=O)Cc3ccccc3)ccc2O1	13	?	16	?	45	-14	-18
c1ccc2c(c1)n(CCN1CCOCC1)c1nc(C34CC5CC(CC(C5)C3)C4)cn21	·	·	0	·	·	·	·
CC(=O)N1CCCCN2[C@@H](CO)[C@@H](c3ccc(C#Cc4ccccc4F)cc3)[C@@H]2C1	-1	60	·	·	·	·	·
C[C@@H]1CN([C@H](C)CO)S(=O)(=O)c2ccc(-c3ccncc3)cc2O[C@@H]1CN(C)Cc1ccccn1	2	87	·	·	·	·	·
COc1ccc(S(=O)(=O)Nc2ccc3c(c2)C(=O)N([C@@H](C)CO)C[C@H](C)[C@@H](CN(C)S(=O)(=O)c2ccc(Cl)cc2)OCCCC[C@@H](C)O3)cc1	0	99*	0	101*	114*	-2	35*

Screens (PubChem)
